A short description of data set [1]: Half life in mouse liver microsomes at 1 uM incubated for 15 mins prior to beta-NADPH addition by LC-MS/MS analysis. In kind it is ADME, Microsome. As to conditions: for t1/2: microsomes, 0.25 h, 1 µM; for half-life at 1 µM: liver microsomes. The method in brief:
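Compounds at 1 μM incubated with mouse liver microsomes. Degradation followed by LC–MS and reported as half-life.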

Another data set deals with MEF. The data set is described as follows: Cytotoxicity against C57BL/6 mouse MEF assessed as growth inhibition after 72 hrs by MTT assay. It is filed as cell-based. As to conditions: C57BL/6, MEF. The method in brief: (§1)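 Antiproliferative activity measured by MTT assay. EC50 is the average of triplicate experiments, with error as SEM.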
Another data set relates to MDA-MB-231. The data set is described as follows: Cytotoxicity against human MDA-MB-231 cells assessed as growth inhibition after 72 hrs by MTT assay. It is filed as functional, cell-based. The following applies: MDA-MB-231, 72 h. The method in brief:
as §1

Another data set concerns MCF7. The data set is described as follows: Cytotoxicity against human MCF7 cells assessed as growth inhibition after 72 hrs by MTT assay. In kind it is functional, cell-based. The following applies: MCF7, 72 h. The method in brief:
as §1

Data set [2] addresses Heat shock cognate 71 kDa protein (Homo sapiens, UniProt P11142). Briefly: Binding affinity to human HSC70 after 3 hrs by ELISA.

pEC50, pKd: −log10 of the molar value. Where only a bound is given, the exact number is not on record here.

Sequence of Heat shock cognate 71 kDa protein (P11142 whole entry): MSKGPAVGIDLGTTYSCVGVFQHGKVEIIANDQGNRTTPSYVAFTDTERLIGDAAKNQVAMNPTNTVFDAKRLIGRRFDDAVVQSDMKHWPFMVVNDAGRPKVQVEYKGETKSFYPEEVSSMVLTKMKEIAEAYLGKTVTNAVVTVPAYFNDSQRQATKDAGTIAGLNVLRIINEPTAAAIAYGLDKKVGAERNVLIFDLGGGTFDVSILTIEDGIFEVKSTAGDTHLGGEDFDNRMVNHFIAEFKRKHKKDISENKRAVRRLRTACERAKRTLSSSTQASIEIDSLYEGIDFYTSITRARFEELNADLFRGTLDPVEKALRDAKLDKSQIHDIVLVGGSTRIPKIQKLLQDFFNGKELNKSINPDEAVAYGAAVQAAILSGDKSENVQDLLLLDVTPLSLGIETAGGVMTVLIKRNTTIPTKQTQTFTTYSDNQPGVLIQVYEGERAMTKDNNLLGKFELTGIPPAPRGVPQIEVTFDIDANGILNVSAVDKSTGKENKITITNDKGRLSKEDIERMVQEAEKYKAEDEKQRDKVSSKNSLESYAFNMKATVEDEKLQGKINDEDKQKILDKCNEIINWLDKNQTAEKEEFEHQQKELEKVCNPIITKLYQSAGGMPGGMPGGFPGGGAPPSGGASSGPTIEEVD

Take `CCC[n+]1ccccc1/C=c1\s/c(=C2/Sc3ccccc3N2C)c(=O)n1CC.[Cl-]`: in data set [1], the t1/2 result is listed as “ND(Insoluble)”. The pEC50 is below 4.30 in the data set on MEF, 5.80 in the data set on MDA-MB-231 and 5.55 in the data set with MCF7.

The compound `CCn1c(=O)/c(=C2\Sc3c(Cl)cccc3N2C)s/c1=C\c1cccc[n+]1CCCCCCNC(=O)CCCC[C@@H]1SC[C@@H]2NC(=O)N[C@@H]21` gave a pKd in data set [2] of 5.59.

As to `CCn1c(=O)/c(=C2\Sc3c(F)cccc3N2C)s/c1=C\c1cccc[n+]1CCCCCCNC(=O)CCCC[C@@H]1SC[C@@H]2NC(=O)N[C@@H]21`, the pKd in data set [2] was 5.72.

As for `CCn1c(=O)/c(=C2\Sc3ccccc3N2C)s/c1=C\c1cccc[n+]1C.[Cl-]`, the half-life at 1 µM in data set [1] is below 5 min. Moreover, the values for the pEC50 in the data set with MEF, in the data set with MDA-MB-231 and with MCF7 were below 4.30, 5.70 and 5.28, respectively.

`CCn1c(=O)/c(=C2\Sc3ccc(F)cc3N2C)s/c1=C\c1cccc[n+]1CCCCCCNC(=O)CCCC[C@@H]1SC[C@@H]2NC(=O)N[C@@H]21` had a pKd in data set [2] of 5.64.

In data set [2], `CCn1c(=O)/c(=C2\Sc3ccc(OC)cc3N2C)s/c1=C\c1cccc[n+]1CCCCCCNC(=O)CCCC[C@@H]1SC[C@@H]2NC(=O)N[C@@H]21` gave a pKd of 6.05.

For the compound `CCn1c(=O)/c(=C2\Sc3cc(C(F)(F)F)ccc3N2C)s/c1=C\c1cccc[n+]1C.[Cl-]`, the t1/2 entry in data set [1] is given as “ND(Insoluble)”. Also, the results for the pEC50 with MEF, in the data set with MDA-MB-231 and with MCF7 were below 4.30, 4.72 and below 4.52, respectively.

With `CCn1c(=O)/c(=C2\Sc3cccc(F)c3N2C)s/c1=C\c1cccc[n+]1CC.[Cl-]`, the t1/2 result in data set [1] is “ND(Insoluble)”. Moreover, the pEC50 in the data set on MEF is below 4.52; in the data set with MDA-MB-231, 5.42; with MCF7 it was 6.00.

As to `CCn1c(=O)/c(=C2\Sc3cc(F)ccc3N2C)s/c1=C\c1cccc[n+]1CCCCCCNC(=O)CCCC[C@@H]1SC[C@@H]2NC(=O)N[C@@H]21`, in data set [2], the pKd is 5.82.

With `CCn1c(=O)/c(=C2\Sc3ccccc3N2C)s/c1=C\c1scc[n+]1CC.[Cl-]`, in data set [1], the t1/2 result is “ND(Insoluble)”. Moreover, the pEC50 in the data set with MEF was below 4.52; in the data set with MDA-MB-231, 5.66; with MCF7 it was 6.10.

For the compound `CCn1c(=O)/c(=C2\Sc3ccccc3N2C)s/c1=C\c1cc[n+](C)cc1.[Cl-]`, in data set [1], the t1/2 result is recorded as “ND(Insoluble)”. The pEC50 in the data set on MEF was below 4.30; with MDA-MB-231, 5.77; with MCF7, 4.72.

On to `CCn1c(=O)/c(=C2\Sc3ccccc3N2C)s/c1=C\c1nccc[n+]1C.[Cl-]`, for which, in data set [1], the t1/2 entry is on record as “ND(Insoluble)”. The pEC50 is below 4.30 with MEF, 5.24 in the data set on MDA-MB-231 and 5.04 in the data set with MCF7.

In the case of `CCn1c(=O)/c(=C2\Sc3c(F)cccc3N2C)s/c1=C\c1cccc[n+]1CC.[Cl-]`, the t1/2 result in data set [1] is listed as “ND(Insoluble)”. The values for the pEC50 in the data set on MEF, in the data set on MDA-MB-231 and with MCF7 were 4.57, 5.55 and 6.10, respectively.

`CCn1c(=O)/c(=C2\Sc3ccc(OC)cc3N2C)s/c1=C\c1cccc[n+]1C.[Cl-]`: the t1/2 entry in data set [1] is listed as “ND(Insoluble)”. Further, the pEC50 in the data set on MEF is below 4.30; in the data set on MDA-MB-231 it was 5.55; in the data set with MCF7, 4.85.

As for `CCn1c(=O)/c(=C2\Sc3cc(Cl)ccc3N2C)s/c1=C\c1cccc[n+]1C.[Cl-]`, the half-life at 1 µM in data set [1] came out at 8.2 min. Besides, the pEC50 was below 4.30 in the data set with MEF, 5.08 in the data set with MDA-MB-231 and 5.02 with MCF7.

Compound `CCn1c(=O)/c(=C2\Sc3cc(OC)ccc3N2C)s/c1=C\c1cccc[n+]1CCCCCCNC(=O)CCCC[C@@H]1SC[C@@H]2NC(=O)N[C@@H]21` gave a pKd in data set [2] of 5.27.

As to `CCn1c(=O)/c(=C2\Sc3ccccc3N2C)s/c1=C\c1cccc[n+]1CCO.[Cl-]`, in data set [1], the t1/2 result is recorded as “ND(Insoluble)”. Moreover, the pEC50 in the data set with MEF was below 4.30; with MDA-MB-231, 4.62; in the data set on MCF7, 5.16.

For the compound `CCn1c(=O)/c(=C2\Sc3c(Cl)cccc3N2C)s/c1=C\c1scc[n+]1Cc1ccccc1.[Cl-]`, the t1/2 result in data set [1] is “ND(Insoluble)”. Besides, the pEC50 in the data set with MEF is below 4.52; with MDA-MB-231, 6.30; in the data set on MCF7, 6.00.

`CCn1c(=O)/c(=C2\Sc3cc(F)ccc3N2C)s/c1=C\c1cccc[n+]1C.[Cl-]` gave a t1/2 in data set [1] of 7.7 min. The pEC50 in the data set on MEF was below 4.30; in the data set on MDA-MB-231, 5.25; in the data set with MCF7, 5.21.

For the compound `CN1/C(=c2\s/c(=C\c3cccc[n+]3C)n(Cc3ccccc3)c2=O)Sc2ccccc21.[Cl-]`, the t1/2 entry in data set [1] was “ND(Insoluble)”. Moreover, the figures for the pEC50 in the data set with MEF, in the data set on MDA-MB-231 and in the data set on MCF7 were below 4.30, 5.74 and 5.54, respectively.

`CCn1c(=O)/c(=C2\Sc3cc(C(F)(F)F)ccc3N2C)s/c1=C\c1cccc[n+]1CCCCCCNC(=O)CCCC[C@@H]1SC[C@@H]2NC(=O)N[C@@H]21` showed a pKd in data set [2] of 6.00.

As to `CCn1c(=O)/c(=C2\Sc3ccc(F)cc3N2C)s/c1=C\c1cccc[n+]1CC.[Cl-]`, in data set [1], the t1/2 result was “ND(Insoluble)”. In addition, the pEC50 with MEF is below 4.52; in the data set with MDA-MB-231 it was 4.89; in the data set on MCF7, 5.62.

As to `CCn1c(=O)/c(=C2\Sc3ccccc3N2C)s/c1=C\c1cccc[n+]1Cc1ccccc1.[Cl-]`, the t1/2 entry in data set [1] was “ND(Insoluble)”. Also, the results for the pEC50 in the data set on MEF, in the data set with MDA-MB-231 and in the data set with MCF7 were below 4.30, 6.00 and 5.82, respectively.

Turning to `CCn1c(=O)/c(=C2\Sc3ccc(C(F)(F)F)cc3N2C)s/c1=C\c1cccc[n+]1C.[Cl-]`, the t1/2 result in data set [1] is on record as “ND(Insoluble)”. The results for the pEC50 in the data set on MEF, in the data set with MDA-MB-231 and in the data set with MCF7 were below 4.30, 4.68 and below 4.52, respectively.

In data set [1], `CCn1c(=O)/c(=C2\Sc3ccc(F)cc3N2C)s/c1=C\c1cccc[n+]1C.[Cl-]` gave a t1/2 of 23 min. For the same compound, the pEC50 was below 4.30 with MEF, 5.11 in the data set with MDA-MB-231 and 4.74 in the data set on MCF7.

Regarding `C=CCn1c(=O)/c(=C2\Sc3ccccc3N2C)s/c1=C\c1cccc[n+]1C.[Cl-]`, in data set [1], the t1/2 entry is “ND(Insoluble)”. The pEC50 was below 4.30 in the data set with MEF, 5.44 in the data set with MDA-MB-231 and 5.08 in the data set on MCF7.

Take `CCn1c(=O)/c(=C2\Sc3ccc(Cl)cc3N2C)s/c1=C\c1scc[n+]1Cc1ccccc1.[Cl-]`: the t1/2 result in data set [1] was “ND(Insoluble)”. The pEC50 in the data set with MEF was below 4.52; in the data set on MDA-MB-231, 6.22; in the data set with MCF7 it was 6.10.

As for `CCn1c(=O)/c(=C2\Sc3ccc(Cl)cc3N2C)s/c1=C\c1cccc[n+]1C.[Cl-]`, in data set [1], the t1/2 result is listed as “ND(Insoluble)”. The pEC50 in the data set on MEF was below 4.30; with MDA-MB-231, 5.34; in the data set on MCF7, 4.55.

Take `CCn1c(=O)/c(=C2\Sc3ccc(Cl)cc3N2C)s/c1=C\c1cccc[n+]1CCCCCCNC(=O)CCCC[C@@H]1SC[C@@H]2NC(=O)N[C@@H]21`: the pKd in data set [2] is 5.40.

`CCn1c(=O)/c(=C2\Sc3c(Cl)cccc3N2C)s/c1=C\c1cccc[n+]1C.[Cl-]`: the t1/2 entry in data set [1] is listed as “ND(Insoluble)”. Besides, the values for the pEC50 in the data set with MEF, in the data set with MDA-MB-231 and with MCF7 were below 4.30, 5.39 and 5.28, respectively.

As for `CCn1c(=O)/c(=C2\Sc3cccc(F)c3N2C)s/c1=C\c1cccc[n+]1C.[Cl-]`, the t1/2 in data set [1] was found to be 15 min. Besides, the pEC50 with MEF is below 4.30; in the data set with MDA-MB-231, 5.40; in the data set on MCF7, 5.66.

Turning to `CCn1c(=O)/c(=C2\Sc3ccccc3N2C)s/c1=C\c1cccc[n+]1CCCCCCNC(=O)CCCC[C@@H]1SC[C@@H]2NC(=O)N[C@@H]21`, in data set [2], the pKd was 5.70.

`CCn1c(=O)/c(=C2\Sc3cc(Cl)ccc3N2C)s/c1=C\c1cccc[n+]1CCCCCCNC(=O)CCCC[C@@H]1SC[C@@H]2NC(=O)N[C@@H]21`: in data set [2], the pKd is 5.77.

Take `CCn1c(=O)/c(=C2\Sc3cc(F)ccc3N2C)s/c1=C\c1cccc[n+]1CC.[Cl-]`: the t1/2 entry in data set [1] is listed as “ND(Insoluble)”. In addition, the pEC50 with MEF is below 4.52; in the data set on MDA-MB-231, 5.08; with MCF7, 6.05.

The compound `CCn1c(=O)/c(=C2\Sc3cccc(Cl)c3N2C)s/c1=C\c1scc[n+]1Cc1ccccc1.[Cl-]` registered a half-life at 1 µM in data set [1] of 8.8 min. Further, the pEC50 is 5.15 in the data set on MEF, 6.40 in the data set on MDA-MB-231 and 6.10 in the data set with MCF7.

As for `CCn1c(=O)/c(=C2\Sc3c(F)cccc3N2C)s/c1=C\c1cccc[n+]1C.[Cl-]`, the t1/2 in data set [1] is recorded as 16 min. Further, the results for the pEC50 in the data set on MEF, with MDA-MB-231 and in the data set on MCF7 were below 4.30, 5.21 and 5.07, respectively.

For the compound `CCn1c(=O)/c(=C2\Sc3cccc(Cl)c3N2C)s/c1=C\c1cccc[n+]1C.[Cl-]`, the t1/2 entry in data set [1] was “ND(Insoluble)”. The pEC50 in the data set on MEF is below 4.30; in the data set on MDA-MB-231 it was 5.36; in the data set on MCF7, 5.11.

Consider `CCn1c(=O)/c(=C2\Sc3ccccc3N2C)s/c1=C\c1scc[n+]1C.[Cl-]`, for which the t1/2 entry in data set [1] is “ND(Insoluble)”. Further, the pEC50 in the data set on MEF is below 4.30; in the data set with MDA-MB-231, 5.29; with MCF7, 6.15.

With `CCn1c(=O)/c(=C2\Sc3ccccc3N2C)s/c1=C\c1scc[n+]1Cc1ccccc1.[Cl-]`, the t1/2 entry in data set [1] was “ND(Insoluble)”. Further, the pEC50 is 5.17 with MEF, 6.30 in the data set with MDA-MB-231 and 6.22 in the data set with MCF7.

In data set [1], `CCn1c(=O)/c(=C2\Sc3cc(OC)ccc3N2C)s/c1=C\c1cccc[n+]1C.[Cl-]` had a half-life at 1 µM of 10 min. Besides, the pEC50 was below 4.30 in the data set on MEF, 5.40 in the data set with MDA-MB-231 and 4.96 in the data set with MCF7.

(Values after ChEMBL document CHEMBL3091336, “Analogs of the Allosteric Heat Shock Protein 70 (Hsp70) Inhibitor, MKT-077, as Anti-Cancer Agents” (ACS Med Chem Lett, 2013).)
